Laboratory results published in ChEMBL document CHEMBL1140221, “Novel naphthalene-N-sulfonyl-D-glutamic acid derivatives as inhibitors of MurD, a key peptidoglycan biosynthesis enzyme” (J Med Chem, 2008).

Tested on: not listed separately
Assay: Inhibition of Escherichia coli MurD

SMILES | IC50 [µM]
O=C(O)CC[C@@H](NS(=O)(=O)c1ccc2cc(OC3CCCC3)ccc2c1)C(=O)O | 400
CCCCCCOc1ccc2cc(S(=O)(=O)N[C@H](CCC(=O)O)C(=O)O)ccc2c1 | 176
CCOC(=O)COc1ccc2cc(S(=O)(=O)N[C@H](CCC(=O)O)C(=O)O)ccc2c1 | 192
O=C(O)CCCOc1ccc2cc(S(=O)(=O)N[C@H](CCC(=O)O)C(=O)O)ccc2c1 | > 1000
CCCCOc1ccc2cc(S(=O)(=O)N[C@@H](CCC(=O)O)C(=O)O)ccc2c1 | 710
COc1ccc2cc(S(=O)(=O)N[C@H](CCC(=O)O)C(=O)O)ccc2c1 | 590
CCCCOc1ccc2cc(S(=O)(=O)NCC(=O)O)ccc2c1 | > 2000
CCCCOc1ccc2cc(S(=O)(=O)N[C@H](CCC(=O)O)C(=O)O)ccc2c1 | 280
CCCCOc1ccc(S(=O)(=O)N[C@H](CCC(=O)O)C(=O)O)c2ccccc12 | > 1000
C[C@@H](CS(=O)(=O)N[C@H](CCC(=O)O)C(=O)O)S(=O)(=O)c1ccc2ccccc2c1 | > 2000
CCCCOc1cccc2c(S(=O)(=O)N[C@H](CCC(=O)O)C(=O)O)cccc12 | > 1000
CCCCOc1ccc2cc(S(=O)(=O)NCCCC(=O)O)ccc2c1 | > 2000

Continued, values first:

IC50 [µM] | SMILES
> 1000 | CCCCOc1ccc2cc(S(=O)(=O)N(C)[C@H](CCC(=O)O)C(=O)O)ccc2c1
1720 | O=C(O)CC[C@@H](NS(=O)(=O)c1ccc(-c2ccccc2)cc1)C(=O)O
305 | CCCOc1ccc2cc(S(=O)(=O)N[C@H](CCC(=O)O)C(=O)O)ccc2c1
132 | O=C(O)CC[C@@H](NS(=O)(=O)c1ccc2cc(OCCCc3ccccc3)ccc2c1)C(=O)O
> 1000 | CCCCOc1ccc2cc(CN[C@H](CCC(=O)O)C(=O)O)ccc2c1
> 2000 | CCCCOc1ccc2cc(S(=O)(=O)N[C@H](CCC(=O)OC)C(=O)OC)ccc2c1
100 | COc1cc(C#N)ccc1COc1ccc2cc(S(=O)(=O)N[C@H](CCC(=O)O)C(=O)O)ccc2c1
> 1000 | CCCCOc1ccc2cc(C(=O)N[C@H](CCC(=O)O)C(=O)O)ccc2c1
810 | O=C(O)CC[C@@H](NS(=O)(=O)c1ccc2ccccc2c1)C(=O)O
180 | CCCCOc1ccc2ccc(S(=O)(=O)N[C@H](CCC(=O)O)C(=O)O)cc2c1
630 | O=C(O)CC[C@@H](NS(=O)(=O)c1ccc2cc(OCC(=O)O)ccc2c1)C(=O)O
239 | O=C(O)CC[C@@H](NS(=O)(=O)c1ccc2cc(OCc3ccccc3)ccc2c1)C(=O)O

Tested on: Escherichia coli
Assay: Inhibition of Escherichia coli MurD assessed as residual activity at 1 mM
Method in brief: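 Radiolabel MurD assay: E. coli enzyme, 25 µM UMA plus 25 µM D-[14C]Glu, Tris-HCl pH 8.6, MgCl2, 5% DMSO, compound at 1 mM; 30 min at 37 °C, acid-quenched, reverse-phase HPLC with radioactivity detection. Activity expressed relative to an inhibitor-free assay; mean of two independent experiments.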

SMILES | Activity [%]
O=C(O)CC[C@@H](NC(=O)CN1C(=O)c2ccccc2C1=O)C(=O)O | 92
O=C(O)CC[C@@H](NC(=O)C1Oc2ccccc2NC1=O)C(=O)O (stereo partly specified) | 54
O=C(O)CC[C@@H](NC(=O)/C=C/c1ccccc1)C(=O)O | 91
O=C(O)CC[C@@H](NS(=O)(=O)Cc1ccccc1)C(=O)O | 84
O=C(O)CC[C@@H](NC(=O)CCc1cccc(O)c1)C(=O)O | 81
O=C(O)CC[C@@H](NC(=O)COc1ccc2ccccc2c1)C(=O)O | 76
C[C@@H](CS(=O)(=O)N[C@H](CCC(=O)O)C(=O)O)S(=O)(=O)c1ccc2ccccc2c1 | 75

Results, then the compound that gave them:

Activity [%] | SMILES
43 | O=C(O)CC[C@@H](NS(=O)(=O)c1ccc(-c2ccccc2)cc1)C(=O)O
66 | Cc1ccc(S(=O)(=O)N[C@H](CCC(=O)O)C(=O)O)cc1
79 | CC(=O)Nc1ccc(S(=O)(=O)N[C@H](CCC(=O)O)C(=O)O)cc1
35 | O=C(O)CC[C@@H](NS(=O)(=O)c1ccc2ccccc2c1)C(=O)O
86 | O=C(O)CC[C@@H](NS(=O)(=O)Cc1ccc(F)cc1Cl)C(=O)O
